Bioassay records from PubChem.
Compounds with a hit are over-represented: about 0.77% of the library has one in this group of screens.
bIAP inh = intestinal alkaline phosphatase (bovine) inhibition; purified bovine IAP, CDP-star luminescence, 30 min; inhibition, % at 20 µM; 190,000 tested, under 10 active; AID 1019;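 active = over 50% inhibition of intestinal alkaline phosphatase at 20 µM in the single-dose screen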
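test system = bovine IAP enzyme | medium = DEA buffer 100 mM, pH 9.8, with MgCl2 1.0 mM, ZnCl2 0.02 mM | detection = luminescence | dosing = single compound dose of 20 µM, 2% DMSO final | incubation = 30 min reaction at room temperature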
hIAP act = human IAP activation; P09923; purified human IAP, CDP-Star luminescence, 30 min; stronger effect = higher value; 1 = vehicle-only enzyme, 0 = enzyme-free background; activation factor at 10 µM; 330,000 compounds, 0.16% hits; AID 2524;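 active = activation factor of the enzyme at least 2-fold when tested at 20 µM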
Target sequence (P09923 whole entry, looked up): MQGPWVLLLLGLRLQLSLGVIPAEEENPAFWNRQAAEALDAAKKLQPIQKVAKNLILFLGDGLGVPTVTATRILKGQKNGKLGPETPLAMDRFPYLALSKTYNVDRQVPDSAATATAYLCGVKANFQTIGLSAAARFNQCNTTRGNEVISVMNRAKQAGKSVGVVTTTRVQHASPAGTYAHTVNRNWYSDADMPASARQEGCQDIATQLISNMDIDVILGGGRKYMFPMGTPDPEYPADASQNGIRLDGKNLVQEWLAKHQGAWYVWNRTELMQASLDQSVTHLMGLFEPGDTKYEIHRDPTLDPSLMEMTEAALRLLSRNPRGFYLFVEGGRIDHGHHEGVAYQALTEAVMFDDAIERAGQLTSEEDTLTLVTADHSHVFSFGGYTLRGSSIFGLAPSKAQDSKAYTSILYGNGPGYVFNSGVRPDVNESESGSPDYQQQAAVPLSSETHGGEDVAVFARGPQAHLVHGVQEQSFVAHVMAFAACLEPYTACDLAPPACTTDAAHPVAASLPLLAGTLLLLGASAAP
mIAP block = mouse IAP inhibition | purified mouse IAP, CDP-Star luminescence, 30 min | inhibition, % at 10 µM | 330,000 compounds, 0.2% hits | AID 2806;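 active = inhibition of at least 40% at 10 µM in the primary screen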
bIAP activator = intestinal alkaline phosphatase (bovine) activation | purified bovine IAP, CDP-star luminescence, 30 min; stronger effect = higher value; fold of DMSO-control signal, blank-subtracted | activation factor at 20 µM | 200,000 compounds, 0.17% hits;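 active = activation factor of 2 or more at 20 µM, a signal rise over negative controls twice the positive control's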
hIAP inh = blocks human intestinal alkaline phosphatase. 330,000 compounds, 0.12% hits. AID 2544. inhibition, % at 10 µM. purified IAP, CDP-Star luminescence, 30 min;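 active = inhibition reaching a set limit with compound at 10 µM in the primary screen, cut at about 35% in these data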
mIAP act = mouse IAP activation; muIAP, CDP-Star luminescence, 30 min; stronger effect = higher value; 1 = vehicle-only enzyme signal, 0 = enzyme-free wells; activation factor at 10 µM; 330,000 compounds, 0.24% hits; AID 2805;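 active = activation factor of at least 2 at 20 µM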
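Assay system: mouse IAP enzyme; Reagent: CDP-Star chemiluminescent phosphatase substrate; Compound: DMSO-dissolved test compounds; Incubation: 30 min, room temperature; Technique: luminescence from enzymatic CDP-Star hydrolysis; Controls: DMSO-only wells and no-enzyme negative control.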
Hits are given with their value; - = inactive; . = no result given.

SMILES	bIAP inh	hIAP act	mIAP block	bIAP activator	hIAP inh	mIAP act
Oc1ccc(-c2nc(-c3ccc(O)c(O)c3)cs2)cc1	-	-	-	-	38	-
COc1ccc(C[C@H]2CN3C(=NC[C@H]3Cc3ccccc3)N2CCNC(=O)CCC2CCCCC2)cc1	-	-	-	2.4	-	-
Cc1ccc(NC(=S)NC2CC3CCCC(C2)N3Cc2cccs2)cc1 (centres undefined)	-	-	-	2	-	4.18
OCc1nc2ccccc2n1CCCOc1ccc(Br)cc1	-	-	-	2.9	-	-
Cc1cccc(C)c1NC1=NC2(CCCCC2)N=C(N)N1	-	-	-	-	-	-
Cc1cc2nc(CCN(C(=S)NCC(C)C)C3CCCC3)[nH]c2cc1C	-	-	-	-	-	2.1
CCCCCCc1ccc(N2C[C@H](CCCCC)[C@@H](CC(=O)NCc3ccc(OC)cc3)C2=O)cc1	.	-	-	.	-	2.3
CCOC(=O)c1ccc(NC(=S)NCCc2ccccc2)cc1	-	-	-	-	-	-
S=C(Nc1ccc(N2CCOCC2)cc1)Nc1ccc2nc(-c3ccco3)c(-c3ccco3)nc2c1	-	-	45	-	-	-
O=C(O)c1cc(O)c2c(c1)C(=O)c1cc(O)cc(O)c1C2=O	-	-	40.1	-	-	-
O=C(N/N=C/c1cc(Cl)c(O)c(Cl)c1)c1cc2c(ccc3ccccc32)o1	.	-	-	.	-	-
COc1ccccc1NC(=O)CC(NCc1ccccc1)C(=O)O (centres undefined)	-	-	-	2.3	-	-
Cn1c(SCC(=O)NC2CCCC2)nnc1C(F)(F)F	.	-	-	.	-	-
CC(=O)c1cccc(NC(=O)COc2ccc3oc(=O)cc(C)c3c2)c1	.	-	-	.	-	-
O=C(COc1ccc(F)cc1)NCC1(N2CCCCC2)CCCCC1	.	-	-	.	-	-
COc1ccc(OCC(O)Cn2c(=N)n(Cc3ccccc3)c3ccccc32)cc1 (centres undefined)	-	-	-	2.8	-	-
Cc1ccccc1-c1cc(C(=O)NCc2cccc(Br)c2)n(CC2CC(c3cccnc3)=NO2)n1 (centres undefined)	.	-	-	.	-	2
CCOC(=O)Cc1csc(NS(=O)(=O)c2ccc(C(F)(F)F)cc2)n1	.	-	-	.	-	-
COc1cc(C)c2c(c1C=O)Oc1c(c(C)c(O)c3c1C(O)OC3=O)OC2=O (centres undefined)	-	-	53.7	-	-	-
CC(=O)N1c2ccc(S(=O)(=O)N3CCC(C(=O)Nc4cccc(C(F)(F)F)c4)CC3)cc2CC1C (centres undefined)	.	-	-	.	-	2.37
Cc1ccc(NC(=S)NCCC2=CCCCC2)cc1	-	-	-	-	-	-
COC(=O)c1ccccc1NC(=O)NCCc1ccccc1OC	-	-	-	-	-	-
O=C(CN1CCC(c2nc3ccccc3[nH]2)CC1)Nc1ccc2c(c1)OCO2	-	-	-	-	-	-
O=C1CCCCN1CC(=O)N1CCCC(Nc2ccc(F)cc2)C1 (centres undefined)	.	-	44.3	.	-	-
O=C(CSc1ccccn1)Nc1ccccc1F	-	-	-	-	-	-
SMILES	bIAP inh	hIAP act	mIAP block	bIAP activator	hIAP inh	mIAP act
O=C(c1cc2cc(Br)ccc2o1)N1CCN(c2ccccc2)CC1	.	-	-	.	-	-
COc1cc(/C=C2/SC(=S)N(c3c(C)n(C)n(-c4ccccc4)c3=O)C2=O)ccc1O	-	-	-	-	-	-
C[C@@H]1CN([C@@H](C)CO)C(=O)Cc2cc(NC(=O)Nc3cccc4ccccc34)ccc2O[C@@H]1CN(C)Cc1ccc(C(F)(F)F)cc1	.	-	-	.	-	2.14
COc1cc(NC(=O)Cn2cnc3c(NCc4ccccc4)ncnc32)cc(OC)c1OC	.	.	-	.	.	-
O=C(NCC1CCN(Cc2cccc(Cl)c2)CC1)Nc1ccc(Cl)cc1	.	-	-	.	-	3.1
c1ccc2c(c1)CCN(c1ncnc3c1[nH]c1ccccc13)C2	-	-	-	2.1	-	-
CCO[C@@H]1OC(C(=O)O)=C[C@H](C2CC2)[C@H]1CCCO	-	-	-	-	-	-
C=CCn1c(-c2ccc(OC)cc2)nc2ccccc21	-	-	-	-	-	-
CC1CCN(C(=O)C(C)NCc2ccc(F)cc2)CC1 (centres undefined)	.	-	-	.	-	-
CC(C)C(C(=O)O)N1C(=O)/C(=C/c2cccn2C)SC1=S (centres undefined)	-	.	.	-	.	.
COc1cccc(NC(=S)NC2CC3CCCC(C2)N3C2CCCC2)c1 (centres undefined)	-	-	-	-	-	-
CCOC(=O)c1ccc(NC(=S)NCCC2=CCCCC2)cc1	-	-	-	-	-	2.62
O=C(O)c1ccc(CS(=O)c2cccc(C(F)(F)F)c2)o1 (centres undefined)	-	-	-	3.2	-	-
O=C(Nc1ccc(Cl)c(Cl)c1)O/N=C/c1ccncc1	-	-	-	-	-	2.42
COc1ccc(NC(=O)NC23CC4(C)CC(C)(CC(C)(C4)C2)C3)cc1OC	-	-	-	-	-	3.9
O=[N+]([O-])c1cccc(N(CC(O)CN2CCCCC2)S(=O)(=O)c2ccccc2)c1 (centres undefined)	.	-	-	.	-	-
CC(C)CNC(=S)NC(=O)c1csc([N+](=O)[O-])c1	.	-	-	.	-	-
Cc1nonc1OCCNc1ccc([N+](=O)[O-])cc1	-	-	-	2.2	-	-
CC(C)c1ccc(C(=O)NNC(=O)c2n[nH]c(=O)c3ccccc23)cc1	.	-	-	.	-	-
CCc1cccc(C)c1NC(=O)CSc1n[nH]c(N)n1	.	-	-	.	-	-
Cc1ccc(NC(=S)NCCC(c2ccccc2)c2ccccc2)c(C)c1	-	-	-	-	-	4.07
Cc1cc(C)cc(NC(=S)NC2CC3CCCC(C2)N3C2CC2)c1 (centres undefined)	-	-	-	-	-	2.3
Cc1cc2nc(C3CCN(CC4COc5ccccc5O4)CC3)[nH]c2cc1C (centres undefined)	-	-	-	4.5	-	-
CCc1ccc(-c2nc(CN3CCC(C(=O)NCc4ccccc4OC)CC3)c(C)o2)cc1	-	-	-	2.6	-	-
S=C(Nc1ccc(Cl)cc1)NC1CC2CCCC(C1)N2C1CC1 (centres undefined)	-	-	-	-	-	2.6
SMILES	bIAP inh	hIAP act	mIAP block	bIAP activator	hIAP inh	mIAP act
O=C(NCc1cccs1)Nc1cccc(Cl)c1	.	-	-	.	-	-
COc1ccc(-n2nc(C(=O)NCC(=O)N3CCC(C(N)=O)CC3)c3ccccc3c2=O)cc1	.	-	-	.	-	-
Oc1ccc(/C=N/NC(=S)Nc2cccnc2)cc1O	-	-	79	-	-	-
Cc1ccc(NC(=O)CCNS(=O)(=O)c2ccc3c(c2)CCC(=O)N3)cc1C	.	-	-	.	-	-
OC[C@@H]1[C@@H](c2ccc(F)cc2)C(c2cccc(Cl)c2)=NN1c1ccccc1	.	.	-	.	.	2.1
COc1cccc(-c2nn(-c3ccccc3)cc2C(=O)OCC(=O)Nc2ncc(Cl)cc2Cl)c1	-	-	-	2	-	-
